The text below walks through data of ChEMBL document CHEMBL1255504, “Functional profiling of p53-binding sites in Hdm2 and Hdmx using a genetic selection system” (Bioorg Med Chem, 2010).

Calls of active or inactive are those of the source. The rule behind the calls is not given here. Where a SMILES comes first, the peptide text is derived from it. The star is where a group is joined. Isobutyryl = CC(C)C(=O)*; Piperidide = C1CCN(*)CC1; Cbz = O=C(OCc1ccccc1)*; PhAc = O=C(Cc1ccccc1)*; Boc = CC(C)(C)OC(=O)*; NHBn = c1ccc(CN*)cc1; Piv = CC(C)(C)C(=O)*; NHtBu = CC(C)(C)N*

Data set [1] addresses T1, E3 ubiquitin-protein ligase Mdm2 (Homo sapiens, UniProt Q00987). Briefly: Inhibition of GST-tagged p53 binding to Hdm2 by ELISA. (An ELISA detects its analyte on a solid surface through an enzyme-linked reagent.)
Data set [2] in a line: Solubility of the compound. It is filed as physicochemical.
In data set [3] the target is T2, Protein Mdm4 (Homo sapiens) (UniProt O15151).
T2 sequence (whole entry): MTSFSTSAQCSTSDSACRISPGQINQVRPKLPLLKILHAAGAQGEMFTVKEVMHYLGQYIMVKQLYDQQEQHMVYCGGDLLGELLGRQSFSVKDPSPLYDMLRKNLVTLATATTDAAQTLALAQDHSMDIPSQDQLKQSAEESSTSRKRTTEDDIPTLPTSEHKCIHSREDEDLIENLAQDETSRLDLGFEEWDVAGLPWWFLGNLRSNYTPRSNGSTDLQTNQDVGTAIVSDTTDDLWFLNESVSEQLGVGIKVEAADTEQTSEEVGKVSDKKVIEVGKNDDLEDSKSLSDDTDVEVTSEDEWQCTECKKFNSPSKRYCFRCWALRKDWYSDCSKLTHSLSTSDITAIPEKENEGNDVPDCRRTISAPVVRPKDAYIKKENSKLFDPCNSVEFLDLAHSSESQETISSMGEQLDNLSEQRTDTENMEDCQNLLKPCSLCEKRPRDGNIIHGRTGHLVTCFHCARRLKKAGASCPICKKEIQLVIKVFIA
Briefly: Inhibition of GST-tagged MDMX expressed in Escherichia coli harboring integrated p53-Hmd2 protein assessed as blockade of enzyme-p53 interaction by beta-galactosidase assay. The conditions noted are these: concentration not given here. Put shortly:
(§1)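 E. coli reporter strain SNS126 (HIS3-KanR-lacZ) carrying chromosomally integrated DBD-fusion repressor halves (Hdm2–p53 or Hdmx–p53), transformed with SICLOPPS cyclic-peptide constructs and tested in both native and opposite strains. Cells grown on solid LB with 32 µM IPTG plus 9.7 µM L-arabinose; β-galactosidase measured by ONPG hydrolysis. % derepression = percent β-galactosidase enhancement relative to unrepressed (DBD-only) control.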

For data set [4], the target named is T2, Protein Mdm4 (Homo sapiens). As to the kind of experiment: Inhibition of GST-tagged MDMX expressed in Escherichia coli harboring integrated p53-Hmd2 protein assessed as enzyme-p53 interaction by beta-galactosidase assay. Set-up: concentration or dose not given beside the values. The following applies: concentration not given here. Put shortly:
as §1

Data set [5] shares this target. As to the kind of experiment: Inhibition of GST-tagged MDMX expressed in Escherichia coli harboring integrated p53-MDMX protein assessed as enzyme-p53 interaction by beta-galactosidase assay. Details: concentration or dose not given beside the values. The following applies: concentration not given here. The procedure, abridged: as §1
The target is the same in data set [6]. Briefly: Inhibition of GST-tagged MDMX expressed in Escherichia coli harboring integrated p53-Hmd2 protein assessed as enhancement of enzyme-p53 interaction by beta-galactosidase assay. Set-up: concentration or dose not given beside the values. The conditions noted are these: concentration not given here. The procedure, abridged: as §1
Data set [7] shares this target. As to the kind of experiment: Inhibition of GST-tagged MDMX expressed in Escherichia coli harboring integrated p53-MDMX protein assessed as enhancement of enzyme-p53 interaction by beta-galactosidase assay. The conditions noted are these: concentration not given here. Set-up: concentration or dose not given beside the values. The procedure, abridged: as §1
The target is the same in data set [8]. Briefly: Inhibition of GST-tagged MDMX expressed in Escherichia coli harboring integrated p53-MDMX protein assessed as blockade of enzyme-p53 interaction by beta-galactosidase assay. The conditions noted are these: concentration not given here. Details: concentration or dose not given beside the values. The procedure, abridged: as §1
The target of data set [9] is T1, E3 ubiquitin-protein ligase Mdm2. Briefly: Inhibition of GST-tagged Hdm2 expressed in Escherichia coli harboring integrated p53-Hmd2 protein assessed as blockade of enzyme-p53 interaction by beta-galactosidase assay. The conditions noted are these: concentration not given here. Put shortly: as §1
Target sequence in this assay (Q00987 whole entry, looked up): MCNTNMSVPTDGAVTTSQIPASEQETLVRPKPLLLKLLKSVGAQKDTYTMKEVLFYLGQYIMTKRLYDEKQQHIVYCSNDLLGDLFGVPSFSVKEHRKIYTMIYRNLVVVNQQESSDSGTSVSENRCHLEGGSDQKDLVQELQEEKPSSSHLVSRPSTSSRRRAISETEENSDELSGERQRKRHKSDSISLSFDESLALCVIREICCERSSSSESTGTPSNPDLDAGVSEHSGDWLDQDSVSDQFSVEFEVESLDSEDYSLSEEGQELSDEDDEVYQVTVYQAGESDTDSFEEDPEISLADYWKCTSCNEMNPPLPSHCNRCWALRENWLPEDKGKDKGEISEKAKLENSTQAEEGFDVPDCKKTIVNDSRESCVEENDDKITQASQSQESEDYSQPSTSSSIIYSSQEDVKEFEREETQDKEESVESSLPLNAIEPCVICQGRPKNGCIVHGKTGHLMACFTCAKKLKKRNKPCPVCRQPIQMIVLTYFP
Data set [10] shares this target. Briefly: Inhibition of GST-tagged Hdm2 expressed in Escherichia coli harboring integrated p53-Hmd2 protein assessed as enzyme-p53 interaction by beta-galactosidase assay. The conditions noted are these: concentration not given here. The procedure, abridged:
as §1
Target sequence in this assay (Q00987 whole entry, looked up): as above

Data set [11] has the same target. Briefly: Inhibition of GST-tagged Hdm2 expressed in Escherichia coli harboring integrated p53-MDMX protein assessed as enzyme-p53 interaction by beta-galactosidase assay. The following applies: concentration not given here. The procedure, abridged:
as §1
Target sequence in this assay (Q00987 whole entry, looked up): as above

Data set [12] shares this target. Briefly: Inhibition of GST-tagged Hdm2 expressed in Escherichia coli harboring integrated p53-Hmd2 protein assessed as enhancement of enzyme-p53 interaction by beta-galactosidase assay. The conditions noted are these: concentration not given here. Put shortly: as §1
Target sequence in this assay (Q00987 whole entry, looked up): as above
The target is the same in data set [13]. As to the kind of experiment: Inhibition of GST-tagged Hdm2 expressed in Escherichia coli harboring integrated p53-MDMX protein assessed as enhancement of enzyme-p53 interaction by beta-galactosidase assay. The following applies: concentration not given here. Put shortly:
as §1
Target sequence in this assay (Q00987 whole entry, looked up): as above

For data set [14] the target is unchanged. As to the kind of experiment: Inhibition of GST-tagged Hdm2 expressed in Escherichia coli harboring integrated p53-MDMX protein assessed as blockade of enzyme-p53 interaction by beta-galactosidase assay. The conditions noted are these: concentration not given here. The procedure, abridged:
as §1
Target sequence in this assay (Q00987 whole entry, looked up): as above

In general, inhibition refers to how much of the control response was suppressed. For the compound `CC(C)(C)OC(=O)N[C@@H](CCCNC(=N)N)C(=O)N[C@@H](Cc1c[nH]c2ccccc12)C(=O)N[C@@H](Cc1ccccc1)C(=O)N1CCCCC1`, in [1], the inhibition result was “inactive”.

As for `CC(C)COC(=O)N[C@@H](CCCNC(=N)N)C(=O)N[C@@H](Cc1c[nH]c2ccccc12)C(=O)N[C@@H](Cc1ccccc1)C(=O)NC(C)(C)C`, the inhibition result in [1] is “inactive”.

In the case of `CC(C)COC(=O)N[C@@H](CCCNC(=N)N)C(=O)N[C@@H](Cc1c[nH]c2ccccc12)C(=O)N[C@@H](Cc1ccccc1)C(=O)NCc1ccccc1`, the inhibition entry in data set [1] was “inactive”.

For the compound `CC(C)(C)OC(=O)N[C@@H](CCCNC(=N)N)C(=O)N[C@@H](Cc1c[nH]c2ccccc12)C(=O)N[C@@H](Cc1ccccc1)C(=O)NCc1ccccc1` (Boc-Arg-Trp-Phe-NHBn), the inhibition entry in [1] is “inactive”.

On to `CC(C)(C)NC(=O)[C@H](Cc1ccccc1)NC(=O)[C@H](Cc1c[nH]c2ccccc12)NC(=O)[C@H](CCCNC(=N)N)NC(=O)OC(C)(C)C` (Boc-Arg-Trp-Phe-NHtBu), for which, in [1], the inhibition entry is “inactive”.

On to `CC(C)[C@H](NC(=O)[C@H](Cc1ccc(O)cc1)NC(=O)[C@H](Cc1ccc(O)cc1)NC(=O)[C@H](Cc1ccccc1)NC(=O)OC(C)(C)C)C(=O)N1CCCCC1` (Boc-FYYV-Piperidide), for which, in [2], the solubility result is on record as “Insoluble”.

Turning to `CC[C@H](C)[C@H](NC(=O)OC(C)(C)C)C(=O)N[C@@H](Cc1ccccc1)C(=O)N[C@@H](Cc1ccc(O)cc1)C(=O)N[C@@H](Cc1ccc(O)cc1)C(=O)N[C@H](C(=O)N1CCCCC1)C(C)C` (Boc-IFYYV-Piperidide), the solubility entry in [2] is given as “Insoluble”.

On to `N=C(N)NCCC[C@H](NC(=O)OCc1ccccc1)C(=O)N[C@@H](Cc1c[nH]c2ccccc12)C(=O)N[C@@H](Cc1ccccc1)C(=O)NCc1ccccc1` (Cbz-Arg-Trp-Phe-NHBn), for which the inhibition result in data set [1] is “inactive”.

For the compound `N=C(N)NCCC[C@H](NC(=O)OCc1ccccc1)C(=O)N[C@@H](Cc1c[nH]c2ccccc12)C(=O)N[C@@H](Cc1ccccc1)C(=O)N1CCCCC1` (Cbz-Arg-Trp-Phe-Piperidide), in data set [1], the inhibition result was “inactive”.

As for `CC(C)C(=O)N[C@@H](CCCNC(=N)N)C(=O)N[C@@H](Cc1c[nH]c2ccccc12)C(=O)N[C@@H](Cc1ccccc1)C(=O)NCc1ccccc1` (Isobutyryl-Arg-Trp-Phe-NHBn), the inhibition result in [1] was “inactive”.

`CC(C)C(=O)N[C@@H](CCCNC(=N)N)C(=O)N[C@@H](Cc1c[nH]c2ccccc12)C(=O)N[C@@H](Cc1ccccc1)C(=O)NC(C)(C)C` (Isobutyryl-Arg-Trp-Phe-NHtBu): the inhibition result in data set [1] was “inactive”.

Turning to `N=C(N)NCCC[C@H](NC(=O)Cc1ccccc1)C(=O)N[C@@H](Cc1c[nH]c2ccccc12)C(=O)N[C@@H](Cc1ccccc1)C(=O)NCc1ccccc1` (PhAc-Arg-Trp-Phe-NHBn), in data set [1], the inhibition entry is “inactive”.

For `CC(C)(C)NC(=O)[C@H](Cc1ccccc1)NC(=O)[C@H](Cc1c[nH]c2ccccc12)NC(=O)[C@H](CCCNC(=N)N)NC(=O)Cc1ccccc1` (PhAc-Arg-Trp-Phe-NHtBu), in data set [1], the inhibition result was “inactive”.

Turning to `CC(C)(C)C(=O)N[C@@H](CCCNC(=N)N)C(=O)N[C@@H](Cc1c[nH]c2ccccc12)C(=O)N[C@@H](Cc1ccccc1)C(=O)NCc1ccccc1` (Piv-Arg-Trp-Phe-NHBn), in [1], the inhibition result was “inactive”.

As to `CC(C)(C)NC(=O)[C@H](Cc1ccccc1)NC(=O)[C@H](Cc1c[nH]c2ccccc12)NC(=O)[C@H](CCCNC(=N)N)NC(=O)C(C)(C)C` (Piv-Arg-Trp-Phe-NHtBu), the inhibition entry in [1] is “inactive”.

The term IC50 denotes the concentration at which inhibition is half-maximal. In the case of `CC[C@H](C)[C@@H]1NC(=O)[C@H](C)NC(=O)[C@H](C(C)C)NC(=O)[C@H](Cc2ccc(O)cc2)NC(=O)[C@H](Cc2ccc(O)cc2)NC(=O)[C@H](Cc2ccccc2)NC1=O` (cyclo(AIFYYV)), in data set [1], the Activity entry is “Dose-dependent effect” and the 50% inhibitory concentration (IC50) stood at 209 µM.

For the compound H-CDLRWF-OH, the inhibition in data set [3] was determined as 6%; in [4], 37%; in data set [5], 86%; in data set [6], 4%; in [7], 45%; in data set [8], 76%.

In the case of H-CHLRWL-OH, the inhibition in data set [3] was determined as 10%; in data set [4], 41%; in data set [5], 75%; in data set [6], 7%; in data set [7], 34%; in [8] it was 58%.

As for H-CIFYYV-OH, the inhibition in data set [9] came out at 51%; in data set [10], 67%; in [11], 66%; in data set [12], 34%; in data set [13], 24%; in data set [14], 42%.

For H-CIWWYM-OH, the inhibition in [9] was found to be 12%; in data set [10], 41%; in [11], 70%; in data set [12] it was 8%; in [13], 29%; in data set [14], 49%.

Consider H-CKAVLF-OH, for which the inhibition was found to be 7% in data set [3]; 38% in data set [4]; 71% in data set [5]; 5% in data set [6]; 30% in data set [7]; 51% in [8].

Turning to H-CLFFNY-OH, the inhibition in data set [3] amounted to 18%; in data set [4] it was 45%; in data set [5] it was 69%; in [6] it was 12%; in [7], 28%; in [8], 47%.

For H-CLWWYM-OH, the inhibition in [9] was determined as 18%; in data set [10], 45%; in data set [11], 65%; in [12] it was 12%; in data set [13] it was 24%; in data set [14], 41%.

H-CMFYYI-OH: the inhibition turned out to be 18% in [9]; 45% in data set [10]; 63% in data set [11]; 12% in data set [12]; 22% in data set [13]; 37% in [14].

H-CRLLDF-OH: the inhibition was 7% in [3]; 38% in data set [4]; 70% in data set [5]; 5% in data set [6]; 29% in data set [7]; 49% in data set [8].
